# The list is not random: actives were taken first. Their share in the collection is about 8.9%.
# bCat nuc transl: modulators of beta-catenin nuclear translocation; HeLa beta-catenin nuclear translocation, immunofluorescence imaging; hit rate 0.3% among 190,000; nuclear translocation activity, % at 5 µM;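 active = nuclear translocation activity above 50% at 5 µM, with a well cell count of 50 or more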;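 also: per-cell ratio of nuclear to cytoplasmic median beta-catenin stain intensity; plate controls were DMSO negative control for no effect and GSK-3 inhibitor IX positive control for full effect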
#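 Technique: fluorescence imaging of beta-catenin antibody stain plus DAPI / Material: human HeLa cell line / Incubation: compound treatment 24 h, 37°C, 5% CO2 / Read-out basis: % activation of per-cell nuclear versus cytoplasmic median beta-catenin signal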
# Dynein cargo inh: blocks dynein driven cargo transport along microtubules; 3617.4 mouse cells, GR-EGFP nuclear translocation imaging; test concentration mostly 20 µM; stimulated with dexamethasone, 1 µM; active compounds read low; z-score, hits read low; hit rate 0.47% among 220,000;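 active = plate z-score of nuclear minus cytoplasmic receptor signal below a set negative limit, without overly bright fluorescence or cell loss, cut at about -3.5 in these data, passing the limit was not always enough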;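 also: z-score of nuclear minus cytoplasmic ring GR-EGFP intensity difference per well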
#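 Medium: Induction medium lacking tetracycline, stripped serum | Probe or stimulus: 1.0 µM final dexamethasone stimulus | Schedule: 48 h induction, then 1 h compound, then 30 min agonist, 37 °C | Signal: Automated 10x imaging of fixed Hoechst-stained cells | Evaluation: Per-cell GR-EGFP intensity, nucleus versus surrounding cytoplasmic ring, well-averaged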
# L major viab: Leishmania major promastigote growth inhibition; Leishmania major promastigotes, resazurin fluorescence viability; AID 1063; hit rate 9% among 200,000; inhibition, % at 10 µM; in the data active = inhibition above about 50%;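 also: promastigotes grown with compound for 44 hours at 28 °C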
# HSV augment: HSV replication enhancement | HSV replication augmentation in cells, fold increase | hit rate 0.005% among 220,000 | maximum fold increase; in the data active = maximum fold increase above about 1.5; tested in PC3 cells
# MT stabilizer: microtubule stabilizers in HeLa cells | HeLa tubulin immunostaining HCS, 24 h; share of cells brighter than vehicle mean+2SD | % tubulin-high responders, % at 10 µM | hit rate 0.83% among 200,000 | AID 2205;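 active = plate Z-score above 3 for both tubulin-high and condensed-nucleus cell shares, with cell loss under 80%, at 10 µM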;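 also: anti alpha tubulin signal scored within the nucleus-defined area of each cell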
# * marks the source's active call; other numbers are inactive results; i = inactive; / = no result shown.
SMILES,bCat nuc transl,Dynein cargo inh,L major viab,HSV augment,MT stabilizer
Cc1c(Cl)cccc1NC(=S)N=Nc1c(O)n(CN2CCOCC2)c2ccccc12,4,2.6,98*,i,3
O=C(N/N=C/c1ccco1)c1cc(-c2ccc3ccccc3c2)n[nH]1,-10,-1.1,15,/,2
C/C(=N\NC(=O)c1cccc(F)c1)c1cccc(NC(=O)c2ccc(F)cc2)c1,-1,0.14,-8,i,2
O=C(NCCN1CCOCC1)c1ccc2ccccc2n1,-1,-0.19,-1,i,1
Cc1cc(Cl)ccc1OC(C)C(=O)N1CCCN(C(=O)C(C)Oc2ccc(Cl)cc2C)CC1 (centres undefined),-8,-0.79,99*,i,3
CC(C)c1csc(CN2CCN(Cc3ccc(F)c(F)c3)C(CCO)C2)n1 (centres undefined),0,1.1,70*,i,1
COc1ccc(C(=O)Cn2ccsc2=NC(C)=O)cc1,3,1.3,5,i,6
Cn1c(-c2ccc3c(c2)OCO3)cc(=O)c2ccccc21,-1,0.077,-6,i,3
O=C(NCc1ccc2c(c1)OCO2)C1CCCN1C(=O)Nc1cccc(Cl)c1 (centres undefined),-6,-0.43,99*,i,4
COc1ccc(N(C(=O)C2COc3ccccc3O2)C(C(=O)NC2CCCCC2)c2ccccc2)cc1OC (centres undefined),7,0.31,99*,i,2
CN(C)CCOc1ccccc1C(C)(C)C,0,0.012,-4,i,2
CCOC(=O)c1csc(NC(=O)C(C)(C)C)n1,/,-0.35,-2,i,3
COc1ccc(C(CCNCc2ccc(F)cc2)c2ccc(F)cc2)cc1 (centres undefined),-1,-0.55,72*,i,4
O=S(=O)(NCC(c1cccnc1)N1CCOCC1)c1ccccc1 (centres undefined),1,0.6,-2,i,1
CCc1ccc(C(=O)NNC(=O)OC)cc1,0,-0.76,1,i,2
COCC(C)NC(C(=O)Nc1ccc(C)c(Cl)c1)c1ccccc1 (centres undefined),/,-1.2,26,i,2
Cc1ccc(/C=N/NC(=O)c2ccncc2)s1,-1,0.39,/,i,/
COCCn1c(SCC(=O)Nc2ccc(C)cc2C)nc2c(oc3ccccc32)c1=O,/,0.47,54*,i,4
Cc1cc(C)n(-c2nc(NCCC(C)C)c3c4c(sc3n2)COC(C)(C)C4)n1,-3,0.71,71*,/,4
COC(=O)c1ccccc1NC(=O)Cn1c(=O)n(Cc2ccccc2)c(=O)c2c(C)c(C)sc21,/,-0.25,89*,i,4
CN(C)/C=C/C(=O)/C=C/c1ccc(Cl)cc1Cl,1,0.29,7,i,4
CCc1nc(SCC(=O)N2CCN(c3ccccc3)CC2)c2c(=O)n(C)c(=O)n(C)c2n1,1,0.54,-5,i,4
O=C(NC12CC3CC(CC(C3)C1)C2)c1ccc(-c2cccc(Cl)c2)o1,0,0.28,22,i,1
Cc1nn(-c2ccccc2)c(N)c1N=Nc1ccccc1,11,-0.12,8,i,10
CC(C)CC(=O)Nc1nc2ccc(S(=O)(=O)N3CCOCC3)cc2s1,2,0.7,-1,i,49*
CCOc1cc(CNc2ccc(N3CCCCC3)cc2)cc(Br)c1OCC(=O)NC(C)(C)C,-1,0.12,25,i,2
COc1ccc(C(=O)Nc2c(C)ccc3nsnc23)cc1[N+](=O)[O-],-5,0.12,83*,i,4
Cc1nn2c(NCCCN(C)C)c3c(nc2c1-c1ccccc1)CCC3,/,4.2,100*,i,1
CCOC(=O)C1CCN(CC(O)COCc2ccc3c(c2)OCO3)CC1 (centres undefined),-1,1.1,86*,i,5

# Compound activity as filed in PubChem BioAssay.
